Assay results from different studies.
Protocols differ between the studies behind these lines.
Cell line: HCT-116
Effect on: cell growth or viability

Compound | assay | conditions | IC50
COC(=O)c1cc2ccc(O)cc2oc1=O | MTT | 36 h | > 20 µM
CC(=O)O[C@H]1C(=O)[C@@]2(C)[C@H]([C@H](OC(=O)c3ccccc3)[C@]3(O)C[C@H](OC(=O)[C@H](O)[C@@H](NC(=O)c4ccccc4)c4ccccc4)C(C)=C1C3(C)C)[C@]1(OC(C)=O)CO[C@@H]1C[C@@H]2O | fluorescence | 72 h | 0.0019 µM
COc1cccc2c3c(c[n+](C)c12)sc1cccc(F)c13 | MTT | 72 h | 6.8 µM
O=C(Nc1nnc(-c2cc3ccccc3[nH]2)s1)c1cc2c([nH]c3ccccc32)c(-c2ccc(F)cc2)n1 | MTT | 72 h | 6.22 µM
Cc1c(OCC(F)(F)F)ccnc1COc1ccc(NC(=O)Nc2cc(F)cc(F)c2)cc1 | MTT | 72 h | 52 µM
CC1(C)CC[C@]2(C)CC[C@]3(C)C(=CC[C@@H]4[C@@]5(C)CC[C@H](O)C(C)(C)[C@@H]5CC[C@]43C)[C@@H]2C1 | WST-1 | 48 h | 91.3 µM
COc1ccnc(COc2ccc(NC(=O)Nc3ccc(Cl)cc3)cc2)c1OC | MTT | 72 h | 12.8 µM
COc1cc(CNC(=O)CCCC/C=C/C(C)C)ccc1OCc1cn(-c2ccc(C#N)cc2)nn1 | SRB | – | 10.5 µM
Cc1c(OCC(F)(F)F)ccnc1COc1ccc(NC(=O)Nc2ccc(Cl)c(C(F)(F)F)c2)cc1 | MTT | 72 h | 5.6 µM
Nc1nc(Oc2ccccc2)nn1-c1ccc(C(=O)O)cc1 | MTT | – | 61.2 µM
C=CC(=O)N1CCC[C@@H](n2nc(-c3ccc(Oc4ccccc4)cc3)c3c(N)ncnc32)C1 | – | – | > 10 µM
NC(=O)NOCCCCCCCCCCCC[P+](c1ccccc1)(c1ccccc1)c1ccccc1 | imaging | – | 1.8 µM
CCN(CC)C(=S)NC(=O)c1ccc2ccccc2c1 | – | 48 h | 5.07 µM
O=C(O)C[C@H](O)C[C@H](O)/C=C/c1c(C2CC2)nc2ccccc2c1-c1ccc(F)cc1 | SRB | 72 h | 7.46 µg/mL
COc1cc([C@@H]2c3cc4c(cc3[C@@H](O[C@@H]3O[C@@H]5CO[C@@H](C)O[C@H]5[C@H](O)[C@H]3O)[C@H]3COC(=O)[C@H]23)OCO4)cc(OC)c1O | MTS | 48 h | 23.3 µM
CC(C)C[C@H](NC(=O)[C@H](Cc1ccccc1)NC(=O)c1cnccn1)B(O)O | ATP luminescence | – | 0.0097 µM
FC(F)(F)c1ccc(C(c2c[nH]c3ccccc23)c2c[nH]c3ccccc23)cc1 | ATP luminescence | 22 h | 9.3 µM
Cc1cc(C)n(-c2nc(Nc3ccc(Br)cc3)nc(N3CCOCC3)n2)n1 | MTT | 72 h | 0.5 µM
CC1=C(O)C(=O)C=C2C1=CC=C1[C@@]2(C)CC[C@@]2(C)[C@@H]3C[C@](C)(C(=O)OCCCOc4ccccc4)CC[C@]3(C)CC[C@]12C | MTT | 48 h | 1.34 µM
COc1c(C)cnc(COc2ccc(NC(=O)Nc3cccc(C(F)(F)F)c3)cc2)c1C | MTT | 72 h | 12.5 µM
COc1cccc2c1C(=O)c1c(O)c3c(c(O)c1C2=O)C[C@@](O)(C(=O)CO)C[C@@H]3O[C@H]1C[C@H](N)[C@H](O)[C@H](C)O1 | – | 48 h | 1.02 µM
COCCCOc1ccnc(COc2ccc(NC(=O)Nc3cc(F)cc(F)c3)cc2)c1C | MTT | 72 h | 56.6 µM
CC1=C(O)C(=O)C=C2C1=CC=C1[C@@]2(C)CC[C@@]2(C)[C@@H]3C[C@](C)(C(=O)OCCCCCCO)CC[C@]3(C)CC[C@]12C | MTT | 48 h | 0.53 µM
COCCCOc1ccnc(COc2ccc(NC(=O)Nc3ccc(Cl)c(C(F)(F)F)c3)cc2)c1C | MTT | 72 h | 10.1 µM

Compound | assay | conditions | IC50
CC1=C(O)C(=O)C=C2C1=CC=C1[C@@]2(C)CC[C@@]2(C)[C@@H]3C[C@](C)(C(=O)OCCCCCCCCO)CC[C@]3(C)CC[C@]12C | MTT | 48 h | 0.58 µM
Cc1c(C)c2c(O)cc(O)cc2oc1=O | MTT | 36 h | > 20 µM
COCCCOc1ccnc(COc2ccc(NC(=O)Nc3ccc(OC)cc3)cc2)c1C | MTT | 72 h | 12.7 µM
CSc1nc(/N=C/c2cc([N+](=O)[O-])ccc2O)n(-c2ccc(C(=O)O)cc2)n1 | MTT | – | 60.3 µM
Cn1c(-c2nnc(NC(=O)c3cc4c([nH]c5ccccc54)c(-c4ccc(F)cc4)n3)s2)cc2ccccc21 | MTT | 72 h | 14.3 µM
COc1ccc2oc(=O)cc(CSC(C)=O)c2c1 | MTT | 36 h | > 20 µM
O=C(NC(=S)N1CCCC1)c1ccc2ccccc2c1 | – | 48 h | 6.22 µM
O=C(O)c1ccc(-n2nc(Oc3ccccc3)nc2/N=C/c2cc([N+](=O)[O-])ccc2O)cc1 | MTT | – | 62.8 µM
O=c1[nH]cc(F)c(=O)[nH]1 | WST-1 | 48 h | 9.5 µM
CCNC(=S)NC(=O)c1ccc2ccccc2c1 | – | 48 h | 4.14 µM
COCCCOc1ccnc(COc2ccc(NC(=O)Nc3ccc(Cl)cc3)cc2)c1C | MTT | 72 h | 9.5 µM
CC(=O)SCc1cc(=O)oc2ccc(O)cc12 | MTT | 36 h | > 20 µM
O=c1c(O)c(-c2ccc(O)cc2)oc2cc(O)cc(O)c12 | WST-1 | 48 h | 44.7 µM
CSc1nc(/N=C/c2ccc(O)cc2)n(-c2ccc(C(=O)O)cc2)n1 | MTT | – | 68.1 µM
COCCCOC(=O)[C@]1(C)CC[C@]2(C)CC[C@]3(C)C4=CC=C5C(=CC(=O)C(O)=C5C)[C@]4(C)CC[C@@]3(C)[C@@H]2C1 | MTT | 48 h | 0.49 µM
CCn1c(-c2nnc(NC(=O)c3cc4c([nH]c5ccccc54)c(-c4cc(OC)c(OC)c(OC)c4)n3)s2)cc2ccccc21 | MTT | 72 h | 18.7 µM
NC(=O)NOCCCC[P+](c1ccccc1)(c1ccccc1)c1ccccc1 | imaging | – | > 600 µM
O=C(Nc1nnnn1C1CCCCC1)c1ccc2ccccc2c1 | – | 48 h | 3.06 µM
Cc1ccc(O)c(/C=N/c2nc(Oc3ccccc3)nn2-c2ccc(C(=O)O)cc2)c1 | MTT | – | 74 µM
CC[C@H](C)C(=O)O[C@H]1CCC=C2C=C[C@H](C)[C@H](CC[C@@H]3C[C@@H](O)CC(=O)O3)[C@H]21 | SRB | 72 h | 4.57 µg/mL
COc1cc(CNC(=O)CCCC/C=C/C(C)C)ccc1OCc1cn(-c2ccc(C(F)(F)F)cc2)nn1 | SRB | – | 8.9 µM
CCn1c(-c2nnc(NC(=O)c3cc4c([nH]c5ccccc54)c(-c4ccc(C)cc4)n3)s2)cc2ccccc21 | MTT | 72 h | 15.1 µM
O=c1cc(CCl)c2cc(O)ccc2o1 | MTT | 36 h | > 20 µM
O=C(/N=c1\scc(-c2ccccc2)n1C1CCCCC1)c1ccc2ccccc2c1 | – | 48 h | 19.2 µM
